# Calls of active or inactive are those of the source. No cut-off for these calls is given here.
# Experiments:
# HCT-116 [1] = test: Antiproliferative activity against human HCT116 cells after 72 hrs by resazurin-based fluorescence assay; format: functional, cell-based; details: HCT-116, 72 h
# PBL [2] = test: Cytotoxicity against human PBL cells assessed as reduction in cell viability after 72 hrs by MTS assay; format: cell-based
# Procedure, shortened: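 PBMCs from healthy donors were isolated on a Ficoll gradient and cultured overnight at 37°C in RPMI-1640 with 10% FCS. Non-adherent cells were set at 5 × 10⁵/mL with PHA 2.5 µg/mL (proliferating) or without it (quiescent). Serial dilutions 0.001–25 µM final (10 mM DMSO stocks) were applied for 72 h at 37°C, and viability was read by MTS.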
# [3] = Metabolic stability in human plasma at 5 uM after 120 mins by UPLC-MS/MS analysis; format: ADME, cell-free; details: read-out: Stability
# Procedure, shortened: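 Compound at 5 µM in human plasma at 37°C, sampled from 0 to 120 min. Stopped with acetonitrile, centrifuged, supernatant dried under nitrogen and reconstituted in 0.2% formic acid water/methanol 75/25. Measured by UPLC-MS/MS as % remaining. Procaine was the positive control.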
# [4] = Intrinsic clearance in human liver microsomes at 5 uM preincubated for 5 mins followed by NADPH addition measured after 45 mins by UPLC-MS/MS analysis; format: ADME, microsome; details: read-out: CLH
# [5] = Inhibition of sheep brain tubulin polymerization assessed as reduction in rate of microtubule assembly by DAPI-fluorescence based assay; design: species or system Ovis aries
# Procedure, shortened: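 Sheep brain tubulin purified by two assembly–disassembly cycles, about 10 µM in buffer at pH 6.6 with MgCl2, EGTA and 1 mm GTP. Assembly followed continuously at 37 °C by DAPI fluorescence. IC50 is the concentration halving the maximum assembly rate versus no compound. Reference compounds run the same day. Average of three experiments.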
# MCF7 = test: Antiproliferative activity against human MCF7 cells after 72 hrs by resazurin-based fluorescence assay; format: functional, cell-based; details: MCF7, 72 h
# Procedure, shortened: (§1)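 CellTiter-Blue viability. Cells plated at 5 × 10^3 per well and cultured 24 h, then given compound in DMSO (under 0.1%) for 72 h. Resazurin added for 2 h, fluorescence read at ex 560/em 590 nm. […] Run in triplicate. U87-MG grown in DMEM (4.5 g/L glucose, 10% FCS, 1% glutamine). K562, K562R (doxorubicin-resistant), A549 and MCF7 grown in RPMI 1640 (10% FCS, 1% glutamine). All kept at 37 °C, 5% CO2.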
# [6] = Induction of basal contraction tone in isolated Wistar rat aorta rings at 10 uM after 10 mins in presence K60 solution (reference value: 0.2 +/- 0.2%); format: tissue-based
# K562 = test: Antiproliferative activity against human K562 cells after 72 hrs by resazurin-based fluorescence assay; format: functional, cell-based; details: K562, 72 h; procedure, shortened: as §1
# PBL [7] = test: Cytotoxicity against human PBL cells assessed as reduction in cell proliferation after 72 hrs by MTS assay
# K-562R = test: Antiproliferative activity against human K562R cells after 72 hrs by resazurin-based fluorescence assay; format: functional, cell-based; procedure, shortened: as §1
# A549 [8] = test: Antiproliferative activity against human A549 cells after 72 hrs by resazurin-based fluorescence assay; format: functional, cell-based; details: A549, 72 h
# [9] = Metabolic stability in human liver microsomes at 5 uM after 120 mins in absence of NADPH by UPLC-MS/MS analysis; format: ADME, microsome; details: read-out: Stability
# U-87 MG [10] = test: Antiproliferative activity against human U87 cells after 72 hrs by resazurin-based fluorescence assay; format: functional, cell-based, U-87MG ATCC; procedure, shortened: as §1
# [11] = Metabolic stability in human liver microsomes at 5 uM preincubated for 5 mins followed NADPH addition measured after 120 mins by UPLC-MS/MS analysis; format: ADME, microsome; details: read-out: Stability
# [12] = Increase in PGF2alpha-induced contractile response in isolated Wistar rat aorta rings at 10 uM after 10 mins; format: tissue-based
# Procedure, shortened: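 Rat aortic rings 2–3 mm in PSS at 37°C, 95% O₂/5% CO₂, pH 7.4, isometric tension at 2 g resting force. Rings were kept if K60 contraction was ≥1.5 g and ACh (10 µM) relaxation ≥15%. Compound (10 µM) or DMSO 0.1% was given for 10 min, then cumulative PGF2α 1 nM–30 µM. Hill fits gave pD2 and Emax as % of K60. N = 6.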
# A549 [13] = test: Potency index, ratio of combretastatin A-4 IC50 to compound IC50 for antiproliferative activity against human A549 cells; format: functional
# HCT-116 [14] = test: Cell cycle arrest in human HCT116 cells assessed as accumulation at G2/M phase at 20 nM after 24 hrs by propidium iodide staining based flow cytometry; format: functional
# Procedure, shortened: (§2)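 Exponentially growing HCT116 (RPMI 1640) or U87-MG (DMEM, 4.5 g/L glucose) cells, each medium with 10% FCS and 1% glutamine, treated 24 h at 20 nM in DMSO, with a DMSO control. DNA content measured by propidium iodide staining and flow cytometry.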
# Tubulin (Homo sapiens) [15] = molecular target: T1, Tubulin (Homo sapiens) (UniProt P68371+Q9H4B7+P0DPH7+P68366+Q13509+Q71U36+P04350+Q3ZCM7+P07437+P68363+Q9BQE3+Q6PEY2+Q13885+Q9BVA1+Q9BUF5); test: Inhibition of tubulin polymerization in human U87MG cells assessed as shrinkage of microtubule spindles at 10 nM after 24 hrs by Hoechst-33258 staining based inverted microscopy; format: cell-based
# Procedure, shortened: (§3)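 U87-MG on chamber slides, 24 h with 5 or 10 nM, control 0.1% DMSO. Fixed in 2% paraformaldehyde, permeabilized with 0.25% Triton X-100, blocked with BSA/goat serum. Stained with mouse anti-β-tubulin overnight at 4°C, then Alexa 647 anti-mouse plus Hoechst 33258 for 2 h, then Alexa 488 phalloidin for F-actin. Imaged on an inverted microscope with a 60X oil objective.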
# Tubulin (Homo sapiens) [16] = molecular target: T1, Tubulin (Homo sapiens); test: Inhibition of tubulin polymerization in human U87MG cells assessed as formation of disorganized microtubule network at 5 nM after 24 hrs by Hoechst-33258 staining based inverted microscopy; format: cell-based; procedure, shortened: as §3
# U-87 MG [17] = test: Cell cycle arrest in human U87MG cells assessed as accumulation at G2/M phase at 20 nM after 24 hrs by propidium iodide staining based flow cytometry; format: functional; details: U-87MG ATCC; procedure, shortened: as §2
# Tubulin (Homo sapiens) [18] = molecular target: T1, Tubulin (Homo sapiens); test: Inhibition of tubulin polymerization in human U87MG cells assessed as formation of disorganized actin network at 10 nM after 24 hrs by Hoechst-33258 staining based inverted microscopy; format: cell-based; procedure, shortened: as §3
# Tubulin (Homo sapiens) [19] = molecular target: T1, Tubulin (Homo sapiens); test: Inhibition of tubulin polymerization in human U87MG cells assessed as multinucleation at 10 nM after 24 hrs by Hoechst-33258 staining based inverted microscopy; format: cell-based; procedure, shortened: as §3
structure (smiles),measurement,setting,value
C=C(c1ccc(OC(F)(F)F)c(F)c1)c1cc(OC)c(OC)c(OC)c1,IC50,HCT-116 [1],2000 nM
C=C(c1ccc(OC(F)F)c(N)c1)c1cc(OC)c(OC)c(OC)c1,IC50,PBL [2],> 10 µM
same,"remaining at 2 h, 5 µM",[3],100%
same,IC50,HCT-116 [1],1 nM
same,microsomal CLint at 5 µM,[4],13.6 µL/min/mg
same,IC50,[5],400 nM
same,IC50,MCF7,2 nM
same,Activity,[6],2.2%
same,IC50,K562,4 nM
same,IC50,PBL [7],> 10 µM
same,IC50,K-562R,0.15 nM
same,IC50,A549 [8],2.2 nM
same,"remaining at 2 h, 5 µM",[9],9%
same,IC50,U-87 MG [10],0.6 nM
same,"remaining at 2 h, 5 µM",[11],3.3%
same,pD2,[12],5.87
C=C(c1ccc(OC)c(N)c1)c1cc(OC)c(OC)c(OC)c1,"remaining at 2 h, 5 µM",[3],94%
same,IC50,HCT-116 [1],2 nM
same,microsomal CLint at 5 µM,[4],46 µL/min/mg
same,IC50,[5],2200 nM
same,IC50,MCF7,2.9 nM
same,Activity,[6],1.6%
same,IC50,K562,5 nM
same,IC50,K-562R,2 nM
same,IC50,A549 [8],7 nM
same,"remaining at 2 h, 5 µM",[9],6%
same,IC50,U-87 MG [10],9 nM
same,"remaining at 2 h, 5 µM",[11],11.6%
same,pD2,[12],5.79
C=C(c1ccc(OC(F)F)c(N)c1)c1cc(C)nc2ccccc12,IC50,HCT-116 [1],20.2 nM
C=C(c1ccc(OC(F)(F)F)cc1)c1cc(OC)cc(OC)c1,IC50,HCT-116 [1],> 10000 nM
COc1cc(C(C)c2ccc(OC(F)(F)F)c(N)c2)cc(OC)c1OC (stereo not given),IC50,HCT-116 [1],3000 nM
C=C(c1ccc(OC)c(F)c1)c1cc(OC)c(OC)c(OC)c1,IC50,HCT-116 [1],7 nM
same,IC50,[5],4000 nM
same,IC50,MCF7,1 nM
same,IC50,K562,6 nM
same,IC50,K-562R,2 nM
same,IC50,A549 [8],8 nM
same,IC50,U-87 MG [10],8 nM
COc1cc(C(C)c2ccc(OC(F)F)c(N)c2)cc(OC)c1OC (stereo not given),IC50,HCT-116 [1],18 nM
COc1ccc(/C=C\c2cc(OC)c(OC)c(OC)c2)cc1O [COMBRETASTATIN A4],IC50,PBL [2],> 10 µM
same,IC50,[5],2100 nM
same,IC50,MCF7,8 nM
same,Activity,[6],0.7%
same,IC50,K562,6 nM
same,IC50,PBL [7],0.1 to 0.5 µM
same,IC50,K-562R,23 nM
same,IC50,U-87 MG [10],3 nM
same,pD2,[12],5.73
C=C(c1ccc(OC)c(N)c1)c1cc(F)c(F)c(F)c1,IC50,HCT-116 [1],100 nM
COc1ccc(C(=C(F)F)c2cc(OC)c(OC)c(OC)c2)cc1O,"remaining at 2 h, 5 µM",[3],100%
same,IC50,HCT-116 [1],2 nM
same,microsomal CLint at 5 µM,[4],64 µL/min/mg
same,IC50,[5],2000 nM
same,IC50,MCF7,0.6 nM
same,IC50,K562,2.2 nM
same,IC50,K-562R,0.2 nM
same,IC50,A549 [8],2 nM
same,"remaining at 2 h, 5 µM",[9],20%
same,IC50,U-87 MG [10],0.3 nM
same,"remaining at 2 h, 5 µM",[11],5%
C=C(c1cc(OC)c(OC)c(OC)c1)c1ccc(OC(F)(F)F)c([N+](=O)[O-])c1,IC50,HCT-116 [1],4000 nM
C=C(c1ccc(OC)c(OC(F)(F)F)c1)c1cc(OC)c(OC)c(OC)c1,IC50,HCT-116 [1],1500 nM
COc1ccc(C(=C(F)F)c2cc(OC)c(OC)c(OC)c2)cc1N,IC50,PBL [2],> 10 µM
same,Ratio IC50,A549 [13],90
same,Activity,HCT-116 [14],Active
same,inhibition,Tubulin (Homo sapiens) [15],Active
same,"remaining at 2 h, 5 µM",[3],100%
same,IC50,HCT-116 [1],0.9 nM
same,microsomal CLint at 5 µM,[4],43 µL/min/mg
same,IC50,[5],2000 nM
same,IC50,MCF7,1.5 nM
same,Activity,[6],2.1%
same,IC50,K562,0.4 nM
same,inhibition,Tubulin (Homo sapiens) [16],Active
same,IC50,PBL [7],> 10 µM
same,Activity,U-87 MG [17],Active
same,IC50,K-562R,0.1 nM
same,IC50,A549 [8],2 nM
same,"remaining at 2 h, 5 µM",[9],< 5%
same,inhibition,Tubulin (Homo sapiens) [18],Active
same,inhibition,Tubulin (Homo sapiens) [19],Active
same,IC50,U-87 MG [10],0.2 nM
same,"remaining at 2 h, 5 µM",[11],13.6%
same,pD2,[12],5.94
COc1cc(C(C)c2ccc(OC(F)(F)F)cc2)cc(OC)c1OC (stereo not given),IC50,HCT-116 [1],> 10000 nM
COc1ccc(C(c2cc(OC)c(OC)c(OC)c2)C(F)F)cc1O (stereo not given),IC50,HCT-116 [1],30 nM
C=C(c1ccc(OC(F)(F)F)cc1)c1cc(OC)c(OC)c(OC)c1,IC50,HCT-116 [1],5000 nM
COc1cc(C(C)c2ccc(OC(F)(F)F)c(F)c2)cc(OC)c1OC (stereo not given),IC50,HCT-116 [1],5000 nM
COc1ccc(C(C)c2cc(OC)c(OC)c(OC)c2)cc1F (stereo not given),IC50,HCT-116 [1],85 nM
C=C(c1ccc(OC(F)(F)F)c(N)c1)c1cc(OC)c(OC)c(OC)c1,IC50,HCT-116 [1],200 nM
C=C(c1cc(OC)cc(OC)c1)c1ccc(OC(F)(F)F)c([N+](=O)[O-])c1,IC50,HCT-116 [1],> 10000 nM
COc1cc(C(=C(F)F)c2ccc(OC(F)F)c(N)c2)cc(OC)c1OC,IC50,HCT-116 [1],9.14 nM
C=C(c1ccc(OC(F)(F)F)cc1)c1c(OC)cc(OC)cc1OC,IC50,HCT-116 [1],> 10000 nM
COc1ccc(C(C)c2cc(OC)c(OC)c(OC)c2)cc1OC(F)(F)F (stereo not given),IC50,HCT-116 [1],> 10000 nM
C=C(c1ccc(OC)c(O)c1)c1cc(OC)c(OC)c(OC)c1,IC50,[5],2000 nM
same,IC50,MCF7,8 nM
same,IC50,K-562R,2.2 nM
same,IC50,A549 [8],20 nM
same,IC50,U-87 MG [10],8 nM

# From ChEMBL document CHEMBL4138220, “A fluorine scan of a tubulin polymerization inhibitor isocombretastatin A-4: Design, synthesis, molecular modelling, and biological evaluation” (Eur J Med Chem, 2018)
